Test results as given in ChEMBL document CHEMBL2429865, “Withaferin A, a steroidal lactone from Withania somnifera, induces mitotic catastrophe and growth arrest in prostate cancer cells” (2013).
Calls of active or inactive are those of the source. No cut-off for these calls is given here.

Tests used:
[1] = molecular target: T1, M-phase inducer phosphatase 3 (Homo sapiens) (UniProt P30307); assay: Reduction in CDC25C phosphorylation at Ser216 in human PC3 cells at 1 uM after 12 to 24 hrs by Western blotting analysis; type: cell-based; conditions: PC-3
T1 sequence (whole entry): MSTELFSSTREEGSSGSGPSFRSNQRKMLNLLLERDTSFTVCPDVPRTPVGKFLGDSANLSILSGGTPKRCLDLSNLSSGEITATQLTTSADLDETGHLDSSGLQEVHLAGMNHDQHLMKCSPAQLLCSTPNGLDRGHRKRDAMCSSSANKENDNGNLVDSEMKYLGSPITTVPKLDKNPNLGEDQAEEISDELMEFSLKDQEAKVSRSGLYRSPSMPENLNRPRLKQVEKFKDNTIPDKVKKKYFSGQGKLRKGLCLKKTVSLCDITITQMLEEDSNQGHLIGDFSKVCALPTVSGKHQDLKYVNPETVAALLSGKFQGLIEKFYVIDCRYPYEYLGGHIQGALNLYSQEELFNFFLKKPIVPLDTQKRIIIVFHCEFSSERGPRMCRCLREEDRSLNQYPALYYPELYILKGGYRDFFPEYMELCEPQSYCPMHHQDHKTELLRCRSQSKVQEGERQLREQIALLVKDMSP
How it was run: (§1)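 PC-3 cells are treated with 1 μM for various times. Lysates are made in M-PER buffer with protease inhibitor cocktail, and 25 μg protein is immunoblotted for pWee1 (Ser642), Wee1, pCdc2 (Tyr15), Cdc25C (Ser216) and Myt-1, with β-actin as loading control.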

[2] = tested on: PC-3; assay: Downregulation of cyclin E2 protein expression in human PC3 cells at IC50 after 12 to 48 hrs by Western blotting analysis; type: functional, cell-based
[3] = tested on: PC-3; assay: Mitotic arrest in human PC3 cells assessed as accumulation of phosphorylated histone H3 in nucleus by DAPI staining-based confocal microscopic analysis; type: functional, cell-based
How it was run: (§2)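 PC-3 cells on coverslips are grown to 60% confluence and treated for 24 h. They are fixed in 4% paraformaldehyde for 20 min at room temperature, permeabilized with 0.2% Triton X-100 for 20 min, and immunostained for pH3 (Ser10), Aurora B or α-tubulin with Alexa Fluor secondaries, rhodamine-phalloidin and DAPI. Imaging is by laser scanning confocal microscopy.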

[4] = tested on: PC-3; assay: Induction of cell cycle arrest in human PC3 cells assessed as accumulation at G2/M phase at 1 uM after 24 hrs by propidium iodide staining-based flow cytometry (reference value: 28.3%); type: functional
[5] = molecular target: T2, Serine/threonine-protein kinase Chk1 (Homo sapiens) (UniProt O14757); assay: Reduction in CHK1 phosphorylation at Ser345 in human PC3 cells at IC50 after 12 to 48 hrs by Western blotting analysis; type: cell-based; conditions: PC-3
T2 sequence (whole entry): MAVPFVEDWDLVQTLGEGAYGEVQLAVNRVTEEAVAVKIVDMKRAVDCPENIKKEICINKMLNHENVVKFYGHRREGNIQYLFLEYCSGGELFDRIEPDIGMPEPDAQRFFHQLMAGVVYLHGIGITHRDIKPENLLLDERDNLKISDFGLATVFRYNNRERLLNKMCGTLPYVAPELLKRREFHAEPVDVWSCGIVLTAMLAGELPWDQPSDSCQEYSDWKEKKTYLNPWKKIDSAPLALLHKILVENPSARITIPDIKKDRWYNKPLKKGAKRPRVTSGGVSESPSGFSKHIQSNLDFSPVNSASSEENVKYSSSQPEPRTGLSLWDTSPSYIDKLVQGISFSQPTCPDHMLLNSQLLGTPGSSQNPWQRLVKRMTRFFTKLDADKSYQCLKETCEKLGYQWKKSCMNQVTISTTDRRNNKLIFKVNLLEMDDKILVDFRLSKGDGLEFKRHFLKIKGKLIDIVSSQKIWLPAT

[6] = molecular target: Cyclin-dependent kinase 1/cyclin B1 (Homo sapiens) (UniProt P06493+P14635); assay: Activation of Cdc2/cyclin B in human PC3 cells; type: cell-based; conditions: PC-3
Chain of Cyclin-dependent kinase 1/cyclin B1 (Homo sapiens) (P06493 whole entry, looked up): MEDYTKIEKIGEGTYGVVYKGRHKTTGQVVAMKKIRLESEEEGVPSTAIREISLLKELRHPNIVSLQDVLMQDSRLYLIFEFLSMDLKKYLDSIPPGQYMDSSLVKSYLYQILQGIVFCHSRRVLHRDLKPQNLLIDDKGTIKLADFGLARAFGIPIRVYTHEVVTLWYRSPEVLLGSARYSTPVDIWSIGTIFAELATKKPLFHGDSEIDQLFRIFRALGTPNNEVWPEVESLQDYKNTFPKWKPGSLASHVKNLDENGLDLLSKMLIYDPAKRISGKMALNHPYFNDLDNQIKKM
Chain of Cyclin-dependent kinase 1/cyclin B1 (Homo sapiens) (P14635 whole entry, looked up): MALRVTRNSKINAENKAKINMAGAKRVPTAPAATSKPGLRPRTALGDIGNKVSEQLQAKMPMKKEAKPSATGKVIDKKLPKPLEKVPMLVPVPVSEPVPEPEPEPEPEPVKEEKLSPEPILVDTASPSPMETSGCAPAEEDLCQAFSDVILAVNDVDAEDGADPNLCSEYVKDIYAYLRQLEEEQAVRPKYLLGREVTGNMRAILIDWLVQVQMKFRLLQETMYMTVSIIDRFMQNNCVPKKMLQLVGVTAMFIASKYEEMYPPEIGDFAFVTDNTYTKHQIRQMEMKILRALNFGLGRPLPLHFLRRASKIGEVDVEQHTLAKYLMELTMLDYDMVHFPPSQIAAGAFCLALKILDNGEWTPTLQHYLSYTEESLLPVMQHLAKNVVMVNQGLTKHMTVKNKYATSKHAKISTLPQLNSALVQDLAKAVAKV
How it was run: (§3)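 Lysates of vehicle- or drug-treated PC-3 cells are diluted in kinase buffer and added to wells precoated with recombinant Cdc25C substrate. Phosphorylation is started with Mg2+ and ATP. Phospho-Cdc25C Ser216 is detected with an HRP-conjugated antibody and TMB colour with stop reagent. The Cdc2-cyclin B1 line uses a parallel kit of the same format.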

[7] = tested on: PC-3; assay: Induction of cell cycle arrest in human PC3 cells assessed as accumulation at G2/M phase at 1 uM after 48 hrs by propidium iodide staining-based flow cytometry (reference value: 25.3%); type: functional
[8] = tested on: PC-3; assay: Upregulation of p21 mRNA expression in human PC3 cells at IC50 after 12 to 48 hrs by SYBR green staining-based RT-PCR analysis; type: functional, cell-based
[9] = molecular target: Aurora kinase B (Homo sapiens) (UniProt Q96GD4); assay: Induction of Aurora B-mediated histone H3 phosphorylation at Ser10 in human PC3 cells after 12 to 48 hrs by Western blotting analysis; type: cell-based; conditions: PC-3
Chain of Aurora kinase B (Homo sapiens) (Q96GD4 whole entry): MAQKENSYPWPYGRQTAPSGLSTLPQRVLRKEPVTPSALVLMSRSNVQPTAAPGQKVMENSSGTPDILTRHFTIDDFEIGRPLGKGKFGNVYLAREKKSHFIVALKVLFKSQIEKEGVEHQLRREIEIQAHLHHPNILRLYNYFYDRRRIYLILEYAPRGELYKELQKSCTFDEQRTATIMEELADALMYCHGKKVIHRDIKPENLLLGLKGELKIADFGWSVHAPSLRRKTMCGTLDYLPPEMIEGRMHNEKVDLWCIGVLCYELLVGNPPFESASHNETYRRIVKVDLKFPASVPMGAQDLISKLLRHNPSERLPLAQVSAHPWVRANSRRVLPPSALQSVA

[10] = tested on: PC-3; assay: Growth inhibition of human PC3 cells assessed as loss of cell viability after 24 hrs by trypan blue exclusion assay; type: functional, cell-based
How it was run: (§4)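 PC-3 (DMEM) and DU-145 (RPMI-1640) cells, with 10% heat-inactivated FBS, are seeded at 3×10⁵ cells/well, cultured 24 h, then exposed to 0.5, 1, 2, 3 and 4 μM for 24 h at 37°C, 5% CO₂. DMSO is ≤0.002%. Viable cells are counted by trypan blue exclusion on a hemocytometer and expressed as % of DMSO control. IC50 is calculated. Mean ± SEM of three independent experiments.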

[11] = tested on: PC-3; assay: Downregulation of Myt-1 protein expression in human PC3 cells at 1 uM after 12 to 48 hrs by Western blotting analysis; type: functional, cell-based; how it was run: as §1
[12] = tested on: DU-145; assay: Induction of cell cycle arrest in human DU145 cells assessed as accumulation at G2/M phase at 1 uM after 48 hrs by propidium iodide staining-based flow cytometry (reference value: 22%); type: functional
[13] = molecular target: T2, Serine/threonine-protein kinase Chk1 (Homo sapiens); assay: Activation of Chk1 in human PC3 cells assessed as phosphorylation of CDC25C at Ser216; type: cell-based; conditions: PC-3; how it was run: as §3
[14] = tested on: PC-3; assay: Mitotic arrest in human PC3 cells assessed as distorted spindles and curving microtubule array by DAPI staining-based confocal microscopic analysis; type: functional, cell-based; how it was run: as §2
[15] = tested on: DU-145; assay: Induction of cell cycle arrest in human DU145 cells assessed as accumulation at G2/M phase at 1 uM after 24 hrs by propidium iodide staining-based flow cytometry (reference value: 22%); type: functional
[16] = tested on: PC-3; assay: Upregulation of Aurora B protein expression in human PC3 cells at IC50 after 12 to 48 hrs by Western blotting analysis; type: functional, cell-based
[17] = tested on: PC-3; assay: Downregulation of cyclin B1 protein expression in human PC3 cells at IC50 after 12 to 48 hrs by Western blotting analysis; type: functional, cell-based
[18] = tested on: PC-3; assay: Mitotic arrest in human PC3 cells assessed as defect in depolymerization of tubulin-alpha by DAPI staining-based confocal microscopic analysis; type: functional, cell-based; how it was run: as §2
[19] = molecular target: Serine/threonine-protein kinase Chk2 (Homo sapiens) (UniProt O96017); assay: Reduction in CHK2 phosphorylation at Thr68 in human PC3 cells at IC50 after 12 to 48 hrs by Western blotting analysis; type: cell-based; conditions: PC-3
Chain of Serine/threonine-protein kinase Chk2 (Homo sapiens) (O96017 whole entry): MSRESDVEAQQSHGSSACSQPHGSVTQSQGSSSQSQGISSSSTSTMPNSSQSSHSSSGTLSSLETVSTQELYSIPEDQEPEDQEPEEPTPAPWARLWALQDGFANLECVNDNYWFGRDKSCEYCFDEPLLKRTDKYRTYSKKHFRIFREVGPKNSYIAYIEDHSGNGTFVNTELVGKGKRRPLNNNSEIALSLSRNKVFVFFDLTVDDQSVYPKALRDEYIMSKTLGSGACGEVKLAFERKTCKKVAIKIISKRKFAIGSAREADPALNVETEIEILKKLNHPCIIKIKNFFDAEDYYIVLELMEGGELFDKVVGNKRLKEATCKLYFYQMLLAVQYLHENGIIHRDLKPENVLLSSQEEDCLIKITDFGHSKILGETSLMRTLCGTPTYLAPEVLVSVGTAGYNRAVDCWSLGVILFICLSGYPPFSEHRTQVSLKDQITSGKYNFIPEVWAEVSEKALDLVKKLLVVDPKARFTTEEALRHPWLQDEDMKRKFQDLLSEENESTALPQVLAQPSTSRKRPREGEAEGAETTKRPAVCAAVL

[20] = tested on: PC-3; assay: Cell cycle arrest in human PC3 cells assessed as accumulation at G2/M phase at 1 uM after 8 hrs by propidium iodide staining-based flow cytometry; type: functional
[21] = molecular target: Cyclin-dependent kinase 1 (Homo sapiens) (UniProt P06493); assay: Reduction in CDC2 phosphorylation at Tyr15 in human PC3 cells at 1 uM after 12 to 24 hrs by Western blotting analysis; type: cell-based; conditions: PC-3; how it was run: as §1
Chain of Cyclin-dependent kinase 1 (Homo sapiens) (P06493 whole entry, looked up): as the sequence (P06493 whole entry, looked up) above

[22] = tested on: DU-145; assay: Growth inhibition of human DU145 cells assessed as loss of cell viability after 24 hrs by trypan blue exclusion assay; type: functional, cell-based; how it was run: as §4
[23] = molecular target: Cyclin-dependent kinase 1 (Homo sapiens) (UniProt P06493); assay: Reduction in CDC2 phosphorylation at Tyr15 in human PC3 cell cytoplasm at 1 uM after 24 hrs by immunofluorescence assay; conditions: PC-3
How it was run: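 PC-3 cells on coverslips at 60% confluence are treated with drug or DMSO for 24 h. They are fixed in 4% paraformaldehyde, permeabilized with 0.2% Triton X-100, and immunostained for pCdc2 (Tyr15) with Alexa Fluor secondary and DAPI counterstain. Images are taken by fluorescence/confocal microscopy.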

[24] = tested on: DU-145; assay: Cell cycle arrest in human DU145 cells assessed as accumulation at G2/M phase at 1 uM after 8 hrs by propidium iodide staining-based flow cytometry; type: functional
[25] = molecular target: Wee1-like protein kinase (Homo sapiens) (UniProt P30291); assay: Induction of Wee1 phosphorylation at Ser642 in human PC3 cells at 1 uM after 12 to 24 hrs by Western blotting analysis; type: cell-based; conditions: PC-3; how it was run: as §1
Chain of Wee1-like protein kinase (Homo sapiens) (P30291 whole entry, looked up): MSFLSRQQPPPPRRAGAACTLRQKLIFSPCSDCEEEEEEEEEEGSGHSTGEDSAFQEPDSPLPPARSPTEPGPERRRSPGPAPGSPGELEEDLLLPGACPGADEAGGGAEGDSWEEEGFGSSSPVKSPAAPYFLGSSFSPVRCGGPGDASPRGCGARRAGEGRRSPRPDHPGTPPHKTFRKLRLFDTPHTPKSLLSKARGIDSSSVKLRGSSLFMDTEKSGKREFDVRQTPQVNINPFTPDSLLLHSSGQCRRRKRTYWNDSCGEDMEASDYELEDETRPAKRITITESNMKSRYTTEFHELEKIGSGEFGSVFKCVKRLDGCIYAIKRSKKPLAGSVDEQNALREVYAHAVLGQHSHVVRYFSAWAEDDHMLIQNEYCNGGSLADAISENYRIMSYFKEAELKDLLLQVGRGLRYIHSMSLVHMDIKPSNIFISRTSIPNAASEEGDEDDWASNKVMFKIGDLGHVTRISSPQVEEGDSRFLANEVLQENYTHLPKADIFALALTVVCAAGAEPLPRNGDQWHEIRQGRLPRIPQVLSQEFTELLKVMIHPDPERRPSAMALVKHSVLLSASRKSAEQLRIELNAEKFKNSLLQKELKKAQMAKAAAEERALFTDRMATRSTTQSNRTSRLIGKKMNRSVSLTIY

[26] = tested on: PC-3; assay: Mitotic arrest in human PC3 cells assessed as punctate distribution of Aurora B in centromeric region of chromosomes by DAPI staining-based confocal microscopic analysis; type: functional, cell-based; how it was run: as §2
[27] = tested on: PC-3; assay: Effect on 14-3-3 protein expression in human PC3 cells at IC50 after 12 to 48 hrs by Western blotting analysis; type: functional, cell-based
[28] = tested on: PC-3; assay: Upregulation of p21 protein expression in human PC3 cells at IC50 after 12 to 48 hrs by Western blotting analysis; type: functional, cell-based
[29] = molecular target: Tubulin alpha (Homo sapiens) (UniProt P0DPH7+P68366+Q71U36+P68363+Q9BQE3+Q6PEY2+A6NHL2+Q9NY65); assay: Inhibition of tubulin-alpha (unknown origin) polymerization by fluorescence-based assay; type: protein assay; conditions: TDE = time-dependent effect
[30] = tested on: PC-3; assay: Downregulation of cyclin A2 protein expression in human PC3 cells at IC50 after 12 to 48 hrs by Western blotting analysis; type: functional, cell-based

Activity [1]: Active | Activity [5]: Active | Activity [6]: inactive | Activity [9]: Active | Activity [13]: inactive | Activity [19]: Active | Activity [21]: Active | Activity [23]: Active | Activity [25]: Active | inhibition [29]: tde
Structure (SMILES): CC1=C(CO)C(=O)O[C@@H]([C@@H](C)[C@H]2CC[C@H]3[C@@H]4C[C@H]5O[C@]56[C@@H](O)C=CC(=O)[C@]6(C)[C@H]4CC[C@]23C)C1 [WITHAFERIN A]
Activity [2]: Active | Activity [3]: Active | Activity [4]: 62.7% | Activity [7]: 60.7% | Activity [8]: Active | growth inhibition (GI) [10]: Dose-dependent effect | Activity [11]: Active | Activity [12]: 24.75% | Activity [14]: Active | Activity [15]: 36.75% | Activity [16]: Active | Activity [17]: Active | Activity [18]: Active | Activity [20]: Active | growth inhibition (GI) [22]: Dose-dependent effect | Activity [24]: Active | Activity [26]: Active | Activity [27]: inactive | Activity [28]: Active | Activity [30]: Active
